Key:
[1] = target: T1, 5-hydroxytryptamine receptor 1A (Rattus norvegicus, UniProt P19327); assay: Displacement of [3H]8OH-DPAT from 5HT1A in Sprague-Dawley rat brain cortex by liquid scintillation counting
T1 sequence (P19327 whole entry): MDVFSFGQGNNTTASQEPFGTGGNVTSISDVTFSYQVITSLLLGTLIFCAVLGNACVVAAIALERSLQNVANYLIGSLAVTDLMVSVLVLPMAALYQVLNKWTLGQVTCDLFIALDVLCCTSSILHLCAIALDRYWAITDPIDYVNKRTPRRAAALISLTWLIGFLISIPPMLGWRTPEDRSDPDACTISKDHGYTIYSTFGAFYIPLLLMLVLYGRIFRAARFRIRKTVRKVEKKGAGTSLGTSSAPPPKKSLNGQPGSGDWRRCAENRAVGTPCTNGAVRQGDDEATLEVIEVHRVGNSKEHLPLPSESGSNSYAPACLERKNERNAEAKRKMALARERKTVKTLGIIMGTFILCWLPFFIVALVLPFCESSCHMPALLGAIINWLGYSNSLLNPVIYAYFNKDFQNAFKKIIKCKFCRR
Method in brief: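 Male Sprague–Dawley rat (180–220 g) cerebral cortex membranes, washed and preincubated 10 min at 37 °C, in Tris–HCl pH 7.7 with pargyline, 4 mM CaCl2, 0.1% ascorbate. [3H]-8-OH-DPAT at 0.1 nM final, 30 min at 37 °C, GF/B filtration. Nonspecific binding defined with 5-HT. Six concentrations in triplicate; IC50 converted to Ki by Cheng–Prusoff using Scatchard KD.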

[2] = target: 5-hydroxytryptamine receptor 2A (Rattus norvegicus, UniProt P14842); assay: Displacement of [3H]ketanserin from 5HT2A in Sprague-Dawley rat brain cortex by liquid scintillation counting
Sequence of 5-hydroxytryptamine receptor 2A (P14842 whole entry): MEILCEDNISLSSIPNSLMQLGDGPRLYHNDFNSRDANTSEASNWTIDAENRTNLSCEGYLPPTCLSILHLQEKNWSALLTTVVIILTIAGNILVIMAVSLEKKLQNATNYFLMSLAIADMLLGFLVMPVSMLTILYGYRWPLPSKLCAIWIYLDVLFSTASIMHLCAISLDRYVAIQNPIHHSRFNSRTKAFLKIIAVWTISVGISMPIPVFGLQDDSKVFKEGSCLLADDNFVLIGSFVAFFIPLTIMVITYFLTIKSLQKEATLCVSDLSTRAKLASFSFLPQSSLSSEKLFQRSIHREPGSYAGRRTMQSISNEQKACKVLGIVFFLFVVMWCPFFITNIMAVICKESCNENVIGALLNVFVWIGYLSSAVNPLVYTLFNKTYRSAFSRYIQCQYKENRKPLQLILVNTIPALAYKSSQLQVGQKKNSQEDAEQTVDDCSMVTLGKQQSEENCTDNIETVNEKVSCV
Method in brief: (§1)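 Frontal cortex of male Sprague–Dawley rats (180–220 g), in 50 mM Tris-HCl, 0.5 mM EDTA, 10 mM MgCl2, pH 7.4, plus 0.1% ascorbate and pargyline. Triplicate 2.0 mL assays: 5-HT2A with 5 mg tissue and 0.4 nM [3H]ketanserin; 5-HT2C with 10 mg tissue and 1 nM [3H]mesulergine. 15 min at 37 °C, PEI-soaked filters. IC50 from six concentrations converted to Ki (Cheng–Prusoff).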

[3] = target: T2, 5-hydroxytryptamine receptor 2C (Rattus norvegicus, UniProt P08909); assay: Displacement of [3H]mesulergine from 5HT2C in Sprague-Dawley rat brain cortex by liquid scintillation counting; method in brief: as §1
T2 sequence (P08909 whole entry): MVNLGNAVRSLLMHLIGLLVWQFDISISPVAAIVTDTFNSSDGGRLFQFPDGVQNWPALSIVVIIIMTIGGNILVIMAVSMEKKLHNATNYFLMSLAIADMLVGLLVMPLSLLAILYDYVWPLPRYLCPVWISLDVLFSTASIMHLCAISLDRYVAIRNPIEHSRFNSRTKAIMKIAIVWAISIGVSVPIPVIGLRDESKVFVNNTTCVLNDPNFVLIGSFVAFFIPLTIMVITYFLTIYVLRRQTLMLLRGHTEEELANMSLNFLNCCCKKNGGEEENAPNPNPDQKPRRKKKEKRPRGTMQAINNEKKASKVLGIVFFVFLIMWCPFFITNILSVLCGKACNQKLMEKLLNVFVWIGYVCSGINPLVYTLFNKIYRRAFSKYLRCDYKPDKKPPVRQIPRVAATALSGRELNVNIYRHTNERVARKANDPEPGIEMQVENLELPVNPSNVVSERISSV

D(1A) dopamine receptor = D(1A) dopamine receptor (Rattus norvegicus, UniProt P18901); assay: Displacement of [3H]SCH23390 from dopamine D1 in rat striatum by liquid scintillation counting
Sequence of D(1A) dopamine receptor (P18901 whole entry): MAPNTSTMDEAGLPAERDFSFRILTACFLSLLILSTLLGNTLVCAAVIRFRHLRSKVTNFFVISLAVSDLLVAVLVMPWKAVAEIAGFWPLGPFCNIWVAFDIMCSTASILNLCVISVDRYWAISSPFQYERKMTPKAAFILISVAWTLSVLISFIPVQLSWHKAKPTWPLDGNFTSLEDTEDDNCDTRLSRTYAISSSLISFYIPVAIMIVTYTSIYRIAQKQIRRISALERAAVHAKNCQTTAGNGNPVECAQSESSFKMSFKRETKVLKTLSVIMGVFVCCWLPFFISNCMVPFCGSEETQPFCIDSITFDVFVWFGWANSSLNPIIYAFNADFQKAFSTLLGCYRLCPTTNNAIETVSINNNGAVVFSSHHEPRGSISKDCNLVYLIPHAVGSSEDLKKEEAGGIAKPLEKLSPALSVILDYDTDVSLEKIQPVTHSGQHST
Method in brief: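 Rat corpora striata membranes in 50 mM Tris–HCl with 120 mM NaCl, 5 mM KCl, 2 mM CaCl2, 1 mM MgCl2, 0.1% ascorbic acid, pargyline, pH 7.1 at 37 °C; 3 mg fresh tissue per tube. [3H]SCH-23390 at 0.4 nM final, 15 min at 37 °C, GF/B filtration. Nonspecific binding defined with piflutixol. Ki from IC50 via Cheng–Prusoff.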

D(2) dopamine receptor = D(2) dopamine receptor (Rattus norvegicus, UniProt P61169); assay: Displacement of [3H]spiperone from dopamine D2 in rat striatum by liquid scintillation counting
Sequence of D(2) dopamine receptor (P61169 whole entry): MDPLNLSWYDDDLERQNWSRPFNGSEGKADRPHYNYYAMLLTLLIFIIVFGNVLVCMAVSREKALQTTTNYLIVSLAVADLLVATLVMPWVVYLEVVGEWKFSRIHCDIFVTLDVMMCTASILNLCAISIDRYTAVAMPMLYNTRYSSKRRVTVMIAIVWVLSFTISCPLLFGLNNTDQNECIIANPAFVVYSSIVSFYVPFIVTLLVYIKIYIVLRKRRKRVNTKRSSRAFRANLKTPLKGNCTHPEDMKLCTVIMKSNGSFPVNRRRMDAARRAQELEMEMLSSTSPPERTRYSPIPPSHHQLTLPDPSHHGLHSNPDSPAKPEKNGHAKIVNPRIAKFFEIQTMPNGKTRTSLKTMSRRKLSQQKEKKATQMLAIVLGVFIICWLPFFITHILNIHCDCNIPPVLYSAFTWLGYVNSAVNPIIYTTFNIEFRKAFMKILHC
Method in brief: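 Striatal membranes (3 mg fresh tissue) in Tris–HCl with NaCl, KCl, CaCl2, MgCl2, ascorbic acid and pargyline, pH 7.1 at 37 °C. Incubated with [3H]spiperone at 0.4 nM final for 15 min at 37 °C, then filtered on GF/B. Nonspecific binding defined with (+)-butaclamol. IC50 converted to Ki by Cheng–Prusoff.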

[4] = target: T3, Adrenergic receptor alpha-1 (Rattus norvegicus, UniProt P15823+P23944+P43140); assay: Displacement of [3H]prozosine from alpha1 adrenergic receptor in rat brain cortex by liquid scintillation counting; type: tissue-based
T3 sequence (P15823 whole entry): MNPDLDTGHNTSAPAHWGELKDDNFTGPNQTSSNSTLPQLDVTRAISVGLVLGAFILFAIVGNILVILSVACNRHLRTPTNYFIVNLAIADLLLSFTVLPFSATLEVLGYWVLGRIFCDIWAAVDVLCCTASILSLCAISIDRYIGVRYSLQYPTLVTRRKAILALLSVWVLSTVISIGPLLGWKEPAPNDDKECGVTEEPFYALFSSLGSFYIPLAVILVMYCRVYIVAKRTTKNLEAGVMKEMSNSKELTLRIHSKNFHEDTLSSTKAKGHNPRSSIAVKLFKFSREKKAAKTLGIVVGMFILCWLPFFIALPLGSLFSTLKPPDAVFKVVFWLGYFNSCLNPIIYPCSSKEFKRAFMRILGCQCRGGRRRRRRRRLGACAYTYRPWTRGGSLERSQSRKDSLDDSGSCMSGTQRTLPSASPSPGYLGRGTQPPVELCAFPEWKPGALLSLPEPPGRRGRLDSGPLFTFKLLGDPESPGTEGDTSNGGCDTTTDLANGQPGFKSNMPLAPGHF
T3 sequence (P23944 whole entry): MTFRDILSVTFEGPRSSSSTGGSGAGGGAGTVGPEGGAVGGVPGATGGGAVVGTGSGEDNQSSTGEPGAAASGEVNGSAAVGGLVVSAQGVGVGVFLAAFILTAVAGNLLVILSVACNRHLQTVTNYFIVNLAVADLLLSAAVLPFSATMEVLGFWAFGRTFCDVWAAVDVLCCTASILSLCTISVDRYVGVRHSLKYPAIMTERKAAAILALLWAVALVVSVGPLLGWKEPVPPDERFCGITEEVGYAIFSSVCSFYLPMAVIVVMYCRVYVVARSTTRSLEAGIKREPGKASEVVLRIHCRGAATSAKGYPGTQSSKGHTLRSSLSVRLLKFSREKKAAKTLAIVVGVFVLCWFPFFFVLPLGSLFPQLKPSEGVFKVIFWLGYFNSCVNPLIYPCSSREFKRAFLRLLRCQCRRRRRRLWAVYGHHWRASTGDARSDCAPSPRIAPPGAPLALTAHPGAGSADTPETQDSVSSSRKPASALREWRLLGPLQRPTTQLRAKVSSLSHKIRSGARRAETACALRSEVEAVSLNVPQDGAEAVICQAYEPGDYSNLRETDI
T3 sequence (P43140 whole entry): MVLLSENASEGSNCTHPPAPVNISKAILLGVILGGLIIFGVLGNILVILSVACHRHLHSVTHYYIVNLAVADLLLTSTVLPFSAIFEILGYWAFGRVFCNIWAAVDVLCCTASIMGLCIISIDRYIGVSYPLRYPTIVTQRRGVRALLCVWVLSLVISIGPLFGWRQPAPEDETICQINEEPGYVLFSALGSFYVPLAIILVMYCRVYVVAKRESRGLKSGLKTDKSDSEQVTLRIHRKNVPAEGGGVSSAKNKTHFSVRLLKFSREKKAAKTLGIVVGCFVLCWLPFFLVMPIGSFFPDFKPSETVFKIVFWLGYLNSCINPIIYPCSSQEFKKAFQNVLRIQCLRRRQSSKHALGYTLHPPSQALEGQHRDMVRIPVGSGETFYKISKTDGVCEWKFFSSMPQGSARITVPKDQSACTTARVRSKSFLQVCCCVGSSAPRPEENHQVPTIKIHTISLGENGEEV
Method in brief: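 Brain cortex membranes (10 mg fresh tissue) in 50 mM Tris–HCl pH 7.4 at 25 °C. [3H]prazosin at 0.4 nM final, incubated 30 min at 25 °C, GF/B filtration. Nonspecific binding with […]. Ki from IC50 via Cheng–Prusoff.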

[5] = target: T4, Adrenergic receptor alpha-2 (Rattus norvegicus, UniProt P22086+P19328+P22909); assay: Displacement of [3H]yohimbine from alpha2 adrenergic receptor in rat brain cortex by liquid scintillation counting; type: tissue-based
T4 sequence (P22086 whole entry): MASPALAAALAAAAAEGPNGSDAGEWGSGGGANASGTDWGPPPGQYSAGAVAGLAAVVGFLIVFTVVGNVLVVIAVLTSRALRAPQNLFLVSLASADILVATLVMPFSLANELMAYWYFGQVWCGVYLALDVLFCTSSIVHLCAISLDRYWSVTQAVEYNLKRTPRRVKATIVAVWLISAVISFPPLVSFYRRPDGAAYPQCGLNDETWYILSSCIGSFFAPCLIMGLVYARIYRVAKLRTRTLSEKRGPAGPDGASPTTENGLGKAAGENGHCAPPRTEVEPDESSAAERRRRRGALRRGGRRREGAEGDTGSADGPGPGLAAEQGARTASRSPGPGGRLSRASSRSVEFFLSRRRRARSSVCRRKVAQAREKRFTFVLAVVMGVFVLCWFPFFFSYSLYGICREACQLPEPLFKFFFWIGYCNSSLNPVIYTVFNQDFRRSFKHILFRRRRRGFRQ
T4 sequence (P19328 whole entry): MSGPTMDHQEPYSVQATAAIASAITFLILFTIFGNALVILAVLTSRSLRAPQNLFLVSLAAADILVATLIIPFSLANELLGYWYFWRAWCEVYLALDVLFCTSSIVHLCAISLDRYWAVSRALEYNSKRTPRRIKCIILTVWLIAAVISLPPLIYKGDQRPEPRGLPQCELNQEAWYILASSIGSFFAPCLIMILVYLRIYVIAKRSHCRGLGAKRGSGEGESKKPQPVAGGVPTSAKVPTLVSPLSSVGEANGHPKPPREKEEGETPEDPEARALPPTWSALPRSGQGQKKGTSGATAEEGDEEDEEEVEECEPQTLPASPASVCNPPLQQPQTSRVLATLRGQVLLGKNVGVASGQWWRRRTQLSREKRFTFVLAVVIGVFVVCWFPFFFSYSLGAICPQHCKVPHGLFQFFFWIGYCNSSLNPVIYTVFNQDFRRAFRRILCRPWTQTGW
T4 sequence (P22909 whole entry): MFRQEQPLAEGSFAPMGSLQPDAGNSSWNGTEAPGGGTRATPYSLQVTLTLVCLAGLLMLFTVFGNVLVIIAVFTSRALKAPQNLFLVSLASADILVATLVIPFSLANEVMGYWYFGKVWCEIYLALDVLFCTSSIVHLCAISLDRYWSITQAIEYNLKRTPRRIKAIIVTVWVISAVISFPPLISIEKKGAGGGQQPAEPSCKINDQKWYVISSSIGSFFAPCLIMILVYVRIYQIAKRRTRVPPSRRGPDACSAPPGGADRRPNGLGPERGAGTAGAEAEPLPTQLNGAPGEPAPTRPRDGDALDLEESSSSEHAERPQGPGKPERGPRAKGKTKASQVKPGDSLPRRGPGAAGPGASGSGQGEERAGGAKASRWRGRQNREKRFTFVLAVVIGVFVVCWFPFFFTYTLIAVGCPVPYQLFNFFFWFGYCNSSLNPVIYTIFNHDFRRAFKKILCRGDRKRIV
Method in brief: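 Cortical membranes prepared in 5 mM Tris–HCl/5 mM EDTA pH 7.3, washed three times; 10 mg fresh tissue per tube. [3H]yohimbine at 1 nM final, 30 min at 25 °C, GF/B filtration, washed with Tris–HCl/EDTA pH 7.5. Nonspecific binding defined with […]. IC50 converted to Ki by Cheng–Prusoff.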

SMILES | Ki ([2]; read-out: Ki) | Ki ([3]; read-out: Ki) | Ki ([1]; read-out: Ki) | other results
CCOC(=O)c1cc2cc(OCCCN3CCN(c4ccc([N+](=O)[O-])cc4)CC3)ccc2[nH]1 | 10000 nM | 247 nM | – | Ki [1]: Not Active
CCOC(=O)c1cc2cc(OCCCN3CCN(c4ccc(OC)cc4)CC3)ccc2[nH]1 | 10000 nM | 50.4 nM | 10000 nM | Ki (D(1A) dopamine receptor): Not Active; Ki (D(2) dopamine receptor): Not Active; Ki [4]: 514 nM; Ki [5]: 6480 nM
CCOC(=O)c1cc2cc(OCCCN3CCN(c4cccc(C(F)(F)F)c4)CC3)ccc2[nH]1 | 3610 nM | – | 35.8 nM | Ki [3]: Not Active
CCOC(=O)c1cc2cc(OCCCN3CCN(c4cccc(Cl)c4)CC3)ccc2[nH]1 | – | 1.28 nM | 39 nM | Ki (D(1A) dopamine receptor; read-out: Ki): 1070 nM; Ki (D(2) dopamine receptor): Not Active; Ki [4]: 32.9 nM; Ki [5]: 1350 nM
CCOC(=O)c1cc2cc(OCCCN3CCN(c4ccccc4C)CC3)ccc2[nH]1 | – | – | – | Ki [2]: Not Active; Ki [3]: Not Active
CCOC(=O)c1cc2cc(OCCCN3CCN(c4ccccn4)CC3)ccc2[nH]1 | 344 nM | 104 nM | – | Ki [1]: Not Active
CCOC(=O)c1cc2cc(OCCCN3CCN(c4ccccc4C#N)CC3)ccc2[nH]1 | – | – | – | Ki [2]: Not Active; Ki [3]: Not Active
CCOC(=O)c1cc2cc(OCCCN3CCN(c4ccc(Cl)cc4)CC3)ccc2[nH]1 | – | 45.1 nM | 14 nM | –
CCOC(=O)c1cc2cc(OCCCN3CCN(c4ccc(Cl)c(Cl)c4)CC3)ccc2[nH]1 | – | 10000 nM | 10000 nM | Ki [2]: Not Active
CCOC(=O)c1cc2cc(OCCCN3CCN(Cc4ccc5c(c4)OCO5)CC3)ccc2[nH]1 | 26.1 nM | 43.6 nM | 10000 nM | Ki (D(1A) dopamine receptor; read-out: Ki): 10000 nM; Ki (D(2) dopamine receptor): Not Active; Ki [4]: 338 nM; Ki [5]: 231 nM
CCOC(=O)c1cc2cc(OCCCN3CCN(C(=O)c4ccco4)CC3)ccc2[nH]1 | 452 nM | 309 nM | – | Ki [1]: Not Active
CCOC(=O)c1cc2cc(OCCCN3CCN(c4ccccc4Cl)CC3)ccc2[nH]1 | 537 nM | 39.7 nM | 10000 nM | –

Source: ChEMBL document CHEMBL1154740, “Efficient microwave combinatorial synthesis of novel indolic arylpiperazine derivatives as serotoninergic ligands” (Eur J Med Chem, 2010)
